Results published in ChEMBL document CHEMBL4513216, “Probing the Open Global Health Chemical Diversity Library for Multistage-Active Starting Points for Next-Generation Antimalarials” (ACS Infect Dis, 2020).

Assay: Toxicity liver stage against HepG2, at 10uM
Type: cell-based
Parameters: test concentration 10 uM, cell line HepG2-A16-CD81EGFP
Conditions: human, HepG2-A16-CD81EGFP cells; read-out: INHIBITION
How it was run: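 Uninfected HepG2-A16-CD81EGFP cells, 3 × 10^3 per well, 1536-well, plated on prespotted compound at 10 μM final, parasite-free screening media added to match infected plates; puromycin 10 μM positive, DMSO 0.5% negative; run in parallel with 48 h PbLuc assay at 37 °C, 5% CO2; viability by CellTiter-Glo luminescence, normalized to controls.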

SMILES | cytotoxicity at 10 µM [%]
CC1COCCN1C(=O)c1ccc(=O)n(CCOc2ccccc2)n1 (stereo not given) | -13.5
Cc1nnc2n1CC(CNCc1nc(-c3ccsc3)no1)CC2 (stereo not given) | -4.68
Cc1nccc([C@@H]2C[C@@H]3CCN(Cc4c(C)noc4C)C[C@H]3O2)n1 | -76.9
CNC(=O)c1cccc(CCNc2ncc(Br)cn2)c1 | 9.5
Cc1cc(C)c(C(=O)N2CCCC(O)(CN3CCCC3)C2)cc1C (stereo not given) | 8.4
Cc1[nH]c(=O)[nH]c(=O)c1CN1CCCC(CCc2ccccc2F)C1 (stereo not given) | -4.19
COCCC(Cc1cccc(Br)c1)C(=O)O (stereo not given) | 9.21
O=C(CCc1nccs1)N1CCN(c2cccnn2)CC1 | -2.84
COC(=O)c1ccc(C(=O)NCC2(O)CCOCC2)cc1 | -5.08
CCc1ocnc1C(=O)N1CCC2(CCCN(CC(C)(C)C)C2=O)C1 (stereo not given) | 7.79
CCCNC(=O)c1c(-n2cnnn2)sc2c1CCC2 | 4.05
CCc1noc(C(C)N2CCC(C)CC2)n1 (stereo not given) | -7.6
CC1c2ccsc2CCN1Cc1cc2c(cc1O)OCO2 (stereo not given) | 11.7
CN(C)C(=O)CN1CCC2(CCN(C(=O)N3CCCC3)CC2)C1=O | 2.7
CCOc1ccccc1OC1CCN(C(=O)c2cnsn2)CC1 | 0.32
Cc1cccc(N2CCN(CCS(=O)(=O)c3ccc(Br)cc3)CC2)c1C | 21.9
CCNC(=O)C1CCCN1S(=O)(=O)c1sc(=O)[nH]c1C (stereo not given) | 1.34
Cc1cc(CCC(N)=O)cc(C2CCCN2Cc2ccnn2C)n1 (stereo not given) | -19.8
CO[C@H]1CCN(Cc2c(C)noc2C)[C@@H]2CN(Cc3cccnc3)C[C@H]12 | 5.55
CC(C)N1CCCn2nc(C(=O)NCCc3c[nH]cn3)cc2C1 | 14.2
O=C(NC1CC1)[C@H]1C[C@@H]2CCN(Cc3ccc4c(c3)OCO4)C[C@@H]2O1 | 0.782
CC1=Nc2c(c(=O)[nH]n2C2CCOCC2)C(c2cccc(Br)c2)S1 (stereo not given) | 5.91
c1cnc(N2C[C@H](OCC3CCOCC3)[C@H]3COC[C@H]32)nc1 | -1.92
Cc1csc(NC(=O)C2CSCCC(=O)N2)n1 (stereo not given) | 4.14
O=C(Nc1ccc(CCN2CCC(O)CC2)cc1)C1CCCCC1 | -17.7
CCC(=O)N(CCC(=O)O)Cc1ccc(F)c(F)c1 | -1.99
COC(=O)C(c1cc(F)ccc1F)N(C)C(=O)c1ccnc(C)n1 (stereo not given) | -0.337
COc1ccc2c(c1)CCN(CCC(=O)O)CC2 | -9.21

SMILES | cytotoxicity at 10 µM [%]
CS(=O)(=O)c1ccc(C(=O)N2CCCC(n3ccnc3)C2)cc1 (stereo not given) | -19.4
COc1ccc(-n2cc3[nH]c(=O)n(C(C)C)n3c2=O)cc1 | 2.03
Cn1nc(CNc2ncccn2)c2c1CN(c1cnccn1)CC2 | -107
CC(=O)Nc1ccc(CN(C)Cc2snnc2C)cc1 | -2.17
Nc1cc(C(=O)N2CCCC3(C=Cc4ccccc4O3)CC2)ccn1 (stereo not given) | 13.7
CC(C)n1cnc2c1C(C(=O)NCCO)N(Cc1ccccc1)CC2 (stereo not given) | 2.43
O=C1CC2(CCCCN2C(=O)Cc2ccccc2)CN1c1cccnc1 (stereo not given) | -2.71
CC(=O)N1CCC(NC(=O)N2CCCC2c2ccsc2)CC1 (stereo not given) | 0.421
CCOC1COC2(CCN(Cc3ccc(C)c(C)c3)CC2)C1 (stereo not given) | -11.2
CCCc1noc(C(C)N2CCN(CCn3ccccc3=O)CC2)n1 (stereo not given) | 5.6
O=C(O)CN(C(=O)c1ccccc1)[C@H]1C[C@H]2CCOC[C@H]2C1 | -1.03
Fc1cnc(N2CCCC3(CCN(c4ncccn4)C3)C2)nc1 (stereo not given) | -113
Cn1ncc2c1CCCN(C(=O)C1CCCC1)C2 | 4.13
CN(C)CCNC(=O)Cn1cnc2cc(NC(=O)C3CC3)ccc21 | -14.3
CCN(CC)c1nc2sc(C(=O)NCC(=O)OC)cc2s1 | 1.05
c1ccc(Cc2noc(CN3CCOC(Cn4cccn4)C3)n2)cc1 (stereo not given) | -6.67
COc1ccc(CN2CCC3(CC2)CCN(c2ncccn2)CC3)cc1 | -1.08
COc1ccc(COCC(O)CNC(=O)c2cc(C)oc2C)cc1 (stereo not given) | -13.3
COCCN1CCN(S(=O)(=O)c2ccccc2)Cc2cccnc21 | 4.77
Cc1nn(C)cc1CN1CCCn2nc(CNC(=O)C3CCC3)cc2C1 | 2.84
O=C(Nc1cccnc1)[C@@H]1C[C@H]2OCC[C@H]2N(Cc2nccs2)C1 | 5.02
CN(C)C(=O)CN1C[C@H]2CCN(c3ncccn3)CC[C@H]2S1(=O)=O | 0.466
O=C1CCOC[C@]2(CN(Cc3ccccc3)C[C@H]2c2ccccc2F)N1 | -1.02
CN(C)C(=O)[C@@H]1C[C@@H]2[C@@H](CCN2Cc2nccs2)O1 | -1.42
Cc1cc2cc(C(=O)N[C@@H]3CC[C@@H](N4CCCC4)[C@@H]3O)ccc2o1 | -4.72
COc1ccc(CCC(=O)N2CCNCC2C(=O)N2CCOCC2)cc1 (stereo not given) | 4.34
COCCn1cnnc1Cn1ccnc1-c1ccccc1C | -7.58
